Data set [1] concerns HeLa. Nature of the data set: Cytotoxicity against human HeLa cells assessed as effect on morphological changes at 0.13 to 2 mg/ml by microscopic analysis. It counts as cell-based. The note with it: dose 0.13-2 mg/ml. The procedure, abridged: (§1)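 HeLa and L929 cells were examined by microscopy for morphological change after incubation with compound at the MTT-assay concentrations.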

Data set [2] has as its system L929. Nature of the data set: Cytotoxicity against mouse L929 cells assessed as effect on morphological changes at 0.13 to 2 mg/ml by microscopic analysis. The format is cell-based. Conditions: dose 0.13-2 mg/ml. The essentials:
as §1

In data set [3] the test system is L929. Nature of the data set: Cytotoxicity against mouse L929 cells assessed as increase in cell viability at 2 mg/ml measured after 48 hrs by MTT assay. The format is cell-based. Conditions: l929, 48 h. The procedure, abridged:
(§2)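 MTT assay. HeLa or L929 cells were seeded at 1×10^4/well in DMEM with 10% FBS and grown 12 h at 37 °C. They were exposed to 0.13–2 mg/mL compound (DMSO stock) for 48 h, then given 0.5 mg/mL MTT for 3 h at 37 °C. Formazan was dissolved in DMSO and read at 490 nm. Survival % was blank-corrected against the 0.5% DMSO medium control.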
In general terms: Tetrazolium assays rely on reduction of a dye to a coloured formazan, in cell work by metabolically active cells.

Data set [4] has as its system L929. Nature of the data set: Cytotoxicity against mouse L929 cells assessed as increase in cell viability at 0.13 to 2 mg/ml measured after 48 hrs by MTT assay relative to control. It counts as cell-based. Conditions: l929, 48 h, dose 0.13-2 mg/ml. The procedure, abridged: as §2
In data set [5] the test system is HeLa. Nature of the data set: Cytotoxicity against human HeLa cells assessed as increase in cell viability at 2 mg/ml measured after 48 hrs by MTT assay. The format is cell-based. The procedure, abridged:
as §2

In data set [6] the target is Metallo-beta-lactamase type 2 (Klebsiella pneumoniae) (UniProt C7C422). Nature of the data set: Inhibition of wild type N-terminal His6-tagged Klebsiella pneumoniae NDM-1 expressed in Escherichia coli BL21 assessed as loss of zinc ion at enzyme active site leading to formation of compound-intact protein complex after 20 mins by ESI-MS analysis. The procedure, abridged:
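Native mass analysis: 20 µM purified NDM-1 plus equimolar compound in 20 mM ammonium acetate, 20 min, then infused into nano-ESI source (spray ~20 min at 150 V). Adduct formation and zinc content were read from protein mass.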

For data set [7] the target is unchanged. The data set can be described thus: Inhibition of wild type N-terminal His6-tagged Klebsiella pneumoniae NDM-1 expressed in Escherichia coli BL21 assessed as ratio of Kinact/Ki using nitrocefin as substrate measured after 30 mins. The procedure, abridged: (§3)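 1 nM purified His6-NDM-1 was mixed with varying compound concentrations in 50 mM phosphate buffer ± 50 µM ZnSO4 with BSA. Nitrocefin was added at 7× Km and velocity read at 482 nm, in triplicate. ln(% residual activity) versus incubation time gave kobs, which was fitted hyperbolically against concentration for KI and kinact.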

For data set [8] the target is unchanged. Nature of the data set: Inhibition of wild type N-terminal His6-tagged Klebsiella pneumoniae NDM-1 expressed in Escherichia coli BL21 assessed as inactivation constant using nitrocefin as substrate measured after 30 mins. The procedure, abridged: as §3
Data set [9] addresses T1, Metallo-beta-lactamase type 2 (Klebsiella pneumoniae, UniProt C7C422). Nature of the data set: Inhibition of wild type N-terminal His6-tagged Klebsiella pneumoniae NDM-1 expressed in Escherichia coli BL21 assessed as inhibition constant using nitrocefin as substrate measured after 30 mins. The procedure, abridged: as §3
Data set [10] concerns the target Metallo-beta-lactamase type 2 (Klebsiella pneumoniae) (UniProt C7C422). The data set can be described thus: Time dependent inhibition of wild type N-terminal His6-tagged Klebsiella pneumoniae NDM-1 expressed in Escherichia coli BL21 assessed as residual activity using nitrocefin as substrate. The essentials:
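Purified NDM-1 (residues G36–R270, N-terminal His6, expressed in E. coli BL21), 1 nM, mixed with varying inhibitor concentrations in 50 mM phosphate buffer with or without 50 µM ZnSO4, plus BSA. Nitrocefin at 7×Km was the substrate, read at 482 nm. Residual activity was followed against preincubation time, fitted as pseudo-first-order to give KI and kinact. Triplicate assays.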

Data set [11] has the same target. The data set can be described thus: Inhibition of wild type N-terminal His6-tagged Klebsiella pneumoniae NDM-1 expressed in Escherichia coli BL21 assessed as residual activity preincubated for 20 mins by rapid high dilution method relative to control. The procedure, abridged:
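Reversibility was tested by rapid high dilution: NDM-1 was preincubated 20 min with compound, then diluted. Residual nitrocefin hydrolysis was compared with an enzyme control lacking compound.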

Data set [12] shares this target. Nature of the data set: (§4) Inhibition of wild type N-terminal His6-tagged Klebsiella pneumoniae NDM-1 expressed in Escherichia coli BL21 using nitrocefin as substrate measured after 30 mins. The essentials:
as §3

The target in data set [13] is T1, Metallo-beta-lactamase type 2. Described as §4. The essentials:
as §3

Data set [14] is described as follows: Toxicity in Galleria mellonella wax moth larve assessed as mortality at 2 mg/kg cotreated with 2 mg/kg meropenem relative to control. It counts as organism-based. Conditions: in vivo, read-out: Activity. The essentials: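 G. mellonella larvae (250–300 mg, n=10) infected in the hemocoel at the last left proleg with E. cloacae EL10 at 2.5 × 10^5 CFU/larva in PBS. Treatment was injected at the next left proleg 1 h from inoculation: vehicle, single agents at 10 mg/kg, or combinations at 2+2 or 10+10 mg/kg. Larvae were held at 37 °C and scored every 12 h for 48 h (no response to stimuli = dead). Log-rank test. Three independent experiments.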

In data set [15] the test system is Enterobacter cloacae. The data set can be described thus: Synergistic antibacterial activity against carbapenem-resistant Enterobacter cloacae isolate 27 harboring CTX-M-3, CTX-M-14, TEM-1 and SHV-12 assessed as fractional inhibitory concentration index in presence of meropenem by CLSI protocol based assay. It counts as functional. The procedure, abridged:
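FIC index from MICs of compound alone, meropenem alone, and the 1:1 (mass) compound–meropenem combination, read by eye after overnight incubation in a CLSI-based assay. FIC index = MICcombo/MICcpd + MICcombo/MICMem. FIC index ≤0.5 counted as synergy. At least triplicate assays. Clinical NDM-1 isolates for 17-39; E. coli TG1 carrying the IncX3 blaNDM-1 plasmid for 15.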

In data set [16] the test system is Enterobacter cloacae. The data set can be described thus: Synergistic antibacterial activity against carbapenem-resistant Enterobacter cloacae isolate 18 harboring IMP-4 and TEM-1 assessed as fractional inhibitory concentration index in presence of meropenem by CLSI protocol based assay. The format is functional.
Data set [17] deals with Enterobacter cloacae. Nature of the data set: Growth inhibition of carbapenem-resistant Enterobacter cloacae isolate 27 harboring CTX-M-3, CTX-M-14, TEM-1 and SHV-12 by CLSI protocol based assay. It counts as functional.
Data set [18] concerns Enterobacter cloacae. Nature of the data set: Growth inhibition of carbapenem-resistant Enterobacter cloacae isolate 10 harboring CTX-M-14, TEM-1 and SHV-12 by CLSI protocol based assay. It counts as functional.
The subject of data set [19] is Enterobacter cloacae. Nature of the data set: Growth inhibition of carbapenem-resistant Enterobacter cloacae isolate 07 harboring CTX-M-14, TEM-1 and SHV-12 by CLSI protocol based assay. It counts as functional.
Data set [20] has as its system Citrobacter freundii. Nature of the data set: Growth inhibition of carbapenem-resistant Citrobacter freundii isolate 17 harboring SHV-12 by CLSI protocol based assay. It counts as functional.
The subject of data set [21] is Enterobacter cloacae. The data set can be described thus: Potentiation of meropenem-induced antibacterial activity against carbapenem-resistant Enterobacter cloacae isolate 22 harboring CTX-M-14, TEM-1 and SHV-12 assessed as meropenem MIC by CLSI protocol based assay (Rvb >= 128 ug/ml). It counts as functional.
Data set [22] deals with Citrobacter freundii. The data set can be described thus: Potentiation of meropenem-induced antibacterial activity against carbapenem-resistant Citrobacter freundii isolate 43 assessed as meropenem MIC by CLSI protocol based assay (Rvb >= 128 ug/ml). It counts as functional.
Data set [23] deals with Citrobacter freundii. Nature of the data set: Potentiation of meropenem-induced antibacterial activity against carbapenem-resistant Citrobacter freundii isolate 05 harboring SHV-12 assessed as meropenem MIC by CLSI protocol based assay (Rvb >= 128 ug/ml). It counts as functional.
Data set [24] can be described thus: Covalent inhibition of Escherichia coli NDM-1 using nitrocefin as substrate.

The structures appear in SMILES notation. The source made the active and inactive calls. No cut-off for these calls is given here.

Chain of Metallo-beta-lactamase type 2 (Klebsiella pneumoniae) (C7C422 whole entry, the tested form may be a part): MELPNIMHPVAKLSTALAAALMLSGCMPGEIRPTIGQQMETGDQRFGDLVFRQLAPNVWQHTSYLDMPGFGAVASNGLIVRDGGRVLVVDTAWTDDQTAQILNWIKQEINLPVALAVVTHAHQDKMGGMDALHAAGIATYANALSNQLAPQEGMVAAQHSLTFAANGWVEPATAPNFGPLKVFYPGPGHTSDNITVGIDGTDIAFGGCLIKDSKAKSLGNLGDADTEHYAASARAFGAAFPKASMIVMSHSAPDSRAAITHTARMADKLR
T1 sequence (C7C422 whole entry): as the sequence (C7C422 whole entry, the tested form may be a part) above

With `CC(C)(C)OC(=O)NCCn1[se]c2ccccc2c1=O`, the Activity entry in the data set with HeLa [1] was “Non-Toxic”; in the data set with L929 [2] it was “Non-Toxic”; in the data set with L929 [3], “Non-Toxic”; with L929 [4] it was 70%; in the data set with HeLa [5], “Non-Toxic”; in data set [10], 11%. Besides, the Activity in [11] was found to be 40%. Also, in [6], the inhibition entry was “Active”. The Ratio in data set [7] worked out at 0.067 mM⁻¹ s⁻¹. In addition, the Kinact in data set [8] is 0.068 min⁻¹. In addition, in [9], the Ki was found to be 17 µM. In addition, the inhibition result in [12] is “Dose-dependent effect”. The compound further gave a concentration for half-maximal inhibition (IC50) in data set [13] of 13 µM. The mortality in [14] was found to be 100%. Besides, the “fractional inhibitory concentration index (FICI)” value with Enterobacter cloacae [15] turned out to be 0.16; in the data set on Enterobacter cloacae [16] it was 0.63. Besides, the minimum inhibitory concentration (MIC) against Enterobacter cloacae [17] was no less than 128 µg/mL; with Enterobacter cloacae [18] it was no less than 128 µg/mL; with Enterobacter cloacae [19], no less than 128 µg/mL; in the data set on Citrobacter freundii [20] it was no less than 128 µg/mL; in the data set with Enterobacter cloacae [21], 16 µg/mL; with Citrobacter freundii [22], 16 µg/mL. Also, in the data set with Citrobacter freundii [23], the MIC worked out at 8 µg/mL.

In [24], `O=c1c2ccccc2[se]n1-c1ccccc1` [EBSELEN] showed a Ki of 0.38 µM. Further, the “fractional inhibitory concentration index (FICI)” value in the data set on Enterobacter cloacae [15] and with Enterobacter cloacae [16] was 2.5 throughout. Besides, the MIC in the data set on Enterobacter cloacae [17] was no less than 128 µg/mL; in the data set on Enterobacter cloacae [18], no less than 128 µg/mL; against Enterobacter cloacae [19], no less than 128 µg/mL; against Citrobacter freundii [20], no less than 128 µg/mL; with Enterobacter cloacae [21], no less than 128 µg/mL; in the data set on Citrobacter freundii [22], 32 µg/mL. In the data set with Citrobacter freundii [23], the MIC is 16 µg/mL.

In general, IC50 refers to the concentration that inhibits the measured activity by half. Read a low IC50 as greater potency in that assay. What is called MIC is the least concentration at which growth counts as inhibited.

Values taken from ChEMBL document CHEMBL4673212, “Investigation of synergistic antimicrobial effects of the drug combinations of meropenem and 1,2-benzisoselenazol-3(2H)-one derivatives on carbapenem-resistant Enterobacteriaceae producing NDM-1” (Eur J Med Chem, 2018).
